# Measurements: the array DNA melting data of Ke et al. (doi:10.1101/2024.01.08.574731)
# Assays:
# [1] = melting temperature; fluorescence melt of hairpins on a sequencing array, two-state fit, raised by 9.35 °C to match UV melts; conditions: sodium 0.088 M
# In short: (§1)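 Melting temperature and folding enthalpy were derived from bootstrapped two-state fits. The fitted temperatures were raised by 9.35 °C to agree with UV melts, and four replicates were combined by inverse variance. The underlying data were Cy3 fluorescence images of library hairpins, with annealed Cy3 and quencher oligos, on a sequenced MiSeq flow cell in 50 mM Na-HEPES pH 8.0, 25 mM NaCl, taken in 2.5 °C steps up to 60 °C, normalised to pre-quench Cy3 and to control constructs.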
# [2] = folding enthalpy; higher = less favourable; fluorescence melt of hairpins on a sequencing array, two-state fit; conditions: sodium 0.088 M
# In short: as §1
sequence,measurement,setting,value
TTAACGAAAGTTAA (((((....))))),Tm,[1],41.1 °C
same,folding enthalpy,[2],-14 kcal/mol
TTCCAGAAATGGAA (((((....))))),Tm,[1],31 °C
same,folding enthalpy,[2],-9.36 kcal/mol
TTCCGGAAACGGAA (((((....))))),Tm,[1],48.7 °C
same,folding enthalpy,[2],-18.6 kcal/mol
TTCGAGAAATCGAA (((((....))))),Tm,[1],37.9 °C
same,folding enthalpy,[2],-12.4 kcal/mol
TTGCTGAAAAGCAA (((((....))))),Tm,[1],49.2 °C
same,folding enthalpy,[2],-16.2 kcal/mol
TTGTTGAAAAACAA (((((....))))),Tm,[1],30.7 °C
same,folding enthalpy,[2],-11.4 kcal/mol
TTTCGGAAACGAAA (((((....))))),Tm,[1],40.6 °C
same,folding enthalpy,[2],-18.3 kcal/mol
TTTGCGAAAGCAAA (((((....))))),Tm,[1],54.3 °C
same,folding enthalpy,[2],-17.4 kcal/mol
TTTTGGAAACAAAA (((((....))))),Tm,[1],27.4 °C
same,folding enthalpy,[2],-9.86 kcal/mol
